Published values gathered from unrelated publications.
Lines come from different studies, so protocols differ.
Effect on: enzyme activity
Action: inhibitor
HDAC1: Histone deacetylase 1 (HDAC1, Homo sapiens, UniProt Q13547)
PARP10: Protein mono-ADP-ribosyltransferase PARP10 (PARP10, Homo sapiens, UniProt Q53GL7)

SMILES	target	test	IC50
CC(C)COc1ccc(N(Cc2nc(-c3ccccc3)cs2)C(=O)CCCCCC(=O)NO)cc1	HDAC1		2.6 nM
O=c1[nH]c2c(nnn2C2CCCCC2)c2ccccc12	PARP10		> 10000 nM
COc1ccc(Nc2ncnc3c2ncn3Cc2ccc(C(=O)NO)cc2)cc1	HDAC1	fluorescence	260 nM
O=C(CCCCc1ccc(CO)cc1)C(F)(F)C(F)(F)F	Cytosolic phospholipase A2 (PLA2G4A, Homo sapiens, UniProt P47712)		121000 nM
O=C(NO)c1ccc(Cn2cnc3c(Nc4ccc(F)c(Cl)c4)ncnc32)cc1	Histone deacetylase 8 (HDAC8, Homo sapiens, UniProt Q9BY41)		154 nM
Nc1nc2c(ncn2[C@H]2CC[C@@H](COP(=O)(O)OP(=O)(O)OP(=O)(O)O)O2)c(=O)[nH]1	TERT (Tribolium castaneum, UniProt Q0QHL8)	fluorescence	550 nM
COc1ccc(N(Cc2csc(-c3ccccc3Br)n2)C(=O)CCCCCC(=O)NO)cc1	HDAC1		1.3 nM
O=C(NO)c1ccc(Cn2cnc3c(Nc4cccc([N+](=O)[O-])c4)ncnc32)cc1	HDAC1	fluorescence	148 nM
Clc1ccc(Nc2ccncc2)cc1Cl	Uracil-DNA glycosylase (UNG, Homo sapiens, UniProt P13051)		> 99000 nM
O=c1[nH]c2c(nnn2Cc2ccccc2)c2ccc(F)cc12	PARP10		933 nM
COc1ccc(N(Cc2csc(-c3ccccc3)n2)C(=O)CCCCCC(=O)NO)cc1	HDAC1		1.1 nM
Nc1ccccc1NC(=O)c1ccc(Cn2cnc3c(Nc4ccc(Cl)cc4)ncnc32)cc1	HDAC1	fluorescence	14.1 nM
O=C(CCCCCC(=O)N(Cc1nc(-c2ccccc2)cs1)c1ccc(OCc2ccc(F)cc2)cc1)NO	HDAC1		3.8 nM
O=c1[nH]c2c(nnn2-c2ccccc2)c2ccc(F)cc12	PARP10		> 10000 nM
COc1ccc(N(Cc2nc(-c3ccc(C)cc3)cs2)C(=O)CCCCCC(=O)NO)cc1	HDAC1		2.6 nM
Cc1ccccc1Cn1nnc2c3ccc(F)cc3c(=O)[nH]c21	PARP10		> 10000 nM
COc1ccc(N(Cc2nc(-c3ccc(Br)cc3)cs2)C(=O)CCCCCC(=O)NO)cc1	HDAC1		3.6 nM
Cc1ccc(Cn2nnc3c4ccc(C(F)(F)F)cc4c(=O)[nH]c32)cc1	PARP10		> 10000 nM
Cc1ccc(S(=O)(=O)NNc2ccc([N+](=O)[O-])cc2[N+](=O)[O-])cc1	Polyunsaturated fatty acid 5-lipoxygenase (ALOX5, Homo sapiens, UniProt P09917)		1330 nM
Cc1ccc(Cn2nnc3c4ccccc4c(=O)[nH]c32)cc1	PARP10		204 nM
O=C(O[C@@H]1COC(=O)c2cc(O)c(O)c(O)c2-c2c(cc(O)c(O)c2O)C(=O)O[C@H]1[C@@H]1OC(=O)c2cc(O)c(O)c(O)c2-c2c(O)c(O)c(O)c3c2C(=O)O[C@H]1[C@@H]3O)c1cc(O)c(O)c(O)c1	Seed linoleate 13S-lipoxygenase-1 (Glycine max, UniProt P08170)		36200 nM
O=c1[nH]c2c(nnn2Cc2ccccc2C(F)(F)F)c2ccccc12	PARP10		> 10000 nM
COc1ccc(N(Cc2csc(-c3ccc(Br)cc3)n2)C(=O)CCCCCC(=O)NO)cc1	HDAC1		1 nM
Cc1ccc(Cn2nnc3c4cc(C)ccc4c(=O)[nH]c32)cc1	PARP10		> 10000 nM
COc1ccc(N(Cc2csc(-c3ccc(C)cc3)n2)C(=O)CCCCCC(=O)NO)cc1	HDAC1		0.8 nM
